For one test, the system named is HL-60. The test can be described thus: Cytotoxicity against human HL60 cells by colorimetric method. The class given is functional, cell-based.
For a further test, the system named is MDA-MB-435. In words: Cytotoxicity against human MDA-MB-435 cells by colorimetric method. In kind it is functional, cell-based.
The nature of test [1]: Cytotoxicity against human lymphocytes by colorimetric method. In kind it is cell-based. As to conditions: Lymphocyte.
For the next test, the system named is PC-3. In words: Cytotoxicity against human PC3 cells by colorimetric method. In kind it is functional, cell-based.
Test [2] can be described thus: Cytotoxicity against human HCT8 cells by colorimetric method. The settings on record: HCT-8. In kind it is functional, cell-based.
The test system of another test is SF-295. The test can be described thus: Cytotoxicity against human SF295 cells by colorimetric method. In kind it is functional, cell-based.
A further test relates to Leishmania major. The test can be described thus: Antileishmanial activity against Leishmania major by AlamarBlue assay. In kind it is functional. As to conditions: read-out: LD50 (the source's name). (Resazurin is reduced to fluorescent resorufin, in cell work by metabolically active cells.)
The test system of the next test is Leishmania donovani. The test can be described thus: Antileishmanial activity against Leishmania donovani by AlamarBlue assay. In kind it is functional, organism-based. The procedure, abridged: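 Microplate Alamar Blue (MABA) growth-inhibition assay on *L. donovani*, with amphotericin B and pentamidine as reference drugs.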

SMILES strings stand for the structures. Some results are limits rather than exact numbers.

In the case of `COc1cc2oc(CO)cc(=O)c2c(O)c1C`, the IC50 (in the test with HL-60; in the test with MDA-MB-435; in test [1]; in the test on PC-3; in test [2]; in the test on SF-295) was over 105 µM each time.
For the compound `CC1=CC2=C(C=O)C(=O)[C@](C)(O)[C@@H](O)C2=CO1`, the half-maximal inhibitory concentration (IC50) – broadly, the concentration that gives 50% inhibition – was 38.8 µM in the test on HL-60; 34.3 µM with MDA-MB-435; 80.5 µM in the test on Leishmania donovani; over 113 µM in test [1]; 12.9 µM in test [2]; 28 µM with SF-295. Further, the LC50 with Leishmania major turned out to be 20.5 µM.
Turning to `COc1cc2oc(C)cc(=O)c2c(O)c1OC` [STELLATIN], the IC50 with HL-60 was over 105 µM; with MDA-MB-435, over 105 µM; in the test on Leishmania donovani, over 169 µM; in test [1], over 105 µM; in the test with PC-3 it was 20.5 µM; in test [2], over 105 µM. The IC50 with SF-295 is over 105 µM. Also, in the test with Leishmania major, the LC50 was 34.5 µM.
On to `CC(=O)O[C@H]1C2=COC(C)=CC2=C(CC2=C3C=C(C)OC=C3[C@H](OC(C)=O)[C@@](C)(OC(C)=O)C2=O)C(=O)[C@]1(C)OC(C)=O`, for which the IC50 is over 42 µM with HL-60; over 42 µM in the test on MDA-MB-435; over 42 µM in test [1]; 33.3 µM in the test with PC-3; over 42 µM in test [2]; over 42 µM with SF-295.
For `COc1cccc2c1C(=O)c1c(O)c3c(c(O)c1C2=O)C[C@@](O)(C(=O)CO)C[C@@H]3O[C@H]1C[C@H](N)[C@H](O)[C@H](C)O1` [DOXORUBICIN], the IC50 in the test on MDA-MB-435 came to 1.51 µM; in test [1], 0.7 µM; in the test on PC-3, 0.41 µM; in the test on SF-295 it was 0.7 µM.
With `CC(=O)O[C@H]1C2=COC(C)=CC2=C(C=O)C(=O)[C@]1(C)OC(C)=O`, the IC50 is 22.1 µM in the test on HL-60; 26.9 µM with MDA-MB-435; 59.3 µM in the test on Leishmania donovani; over 78 µM in test [1]; 13.9 µM in test [2]; 26.3 µM with SF-295. In addition, in the test on Leishmania major, the LC50 turned out to be 19.8 µM.
As for `COc1cc2oc(C)cc(=O)c2c(O)c1C`, the half-maximal inhibitory concentration (IC50) with HL-60 was over 113 µM; with MDA-MB-435, over 113 µM; with Leishmania donovani it was over 181 µM; in test [1], over 113 µM; with PC-3, over 113 µM; in test [2] it was over 113 µM. Further, the IC50 in the test with SF-295 was over 113 µM. In the test on Leishmania major, the LC50 is 39.9 µM.
For the compound `CC1=CC2=C(CC3=C4C=C(C)OC=C4[C@H](O)[C@@](C)(O)C3=O)C(=O)[C@](C)(O)[C@@H](O)C2=CO1`, the IC50 is over 58 µM with HL-60; over 58 µM in the test on MDA-MB-435; over 93.4 µM with Leishmania donovani; over 58 µM in test [1]; 10 µM in the test with PC-3; over 58 µM in test [2]. The IC50 in the test on SF-295 was over 58 µM. The LC50 in the test with Leishmania major worked out at 28.5 µM.
`C[C@@H]1[C@H](O)[C@@H](C)/C=C/C=C/C=C/C=C/C=C/C=C/C=C/[C@H](O[C@@H]2O[C@H](C)[C@@H](O)[C@H](N)[C@@H]2O)C[C@@H]2O[C@](O)(C[C@@H](O)C[C@@H](O)[C@H](O)CC[C@@H](O)C[C@@H](O)CC(=O)O[C@H]1C)C[C@H](O)[C@H]2C(=O)O` [AMPHOTERICIN B] returned an IC50 with Leishmania donovani of 0.14 µM.
Consider `CN[C@@H]1[C@@H](O)[C@@H](O[C@@H]2[C@@H](O)[C@H](O[C@H]3O[C@H]([C@@H](C)O)[C@@H](O)[C@H](O)[C@H]3N)[C@@H](N)C[C@H]2N)OC[C@]1(C)O` [GENETICIN], for which the LC50 with Leishmania major stood at 3.43 µM.
`CC1=CC2=C(Cc3c(O)c(C)c4c(c3O)C(=O)OC(C)C4)C(=O)[C@](C)(O)[C@@H](O)C2=CO1` (stereo partly drawn): the concentration for half-maximal inhibition (IC50) is over 58 µM in the test with HL-60; over 58 µM in the test with MDA-MB-435; over 58 µM in test [1]; 7.1 µM in the test on PC-3; over 58 µM in test [2]; over 58 µM in the test on SF-295. The LC50 with Leishmania major was found to be 21.7 µM.

The record behind these values is ChEMBL document CHEMBL3102817, “Mycoleptones A-C and polyketides from the endophyte Mycoleptodiscus indicus” (J Nat Prod, 2014).
